# Experimental data: ChEMBL document CHEMBL3046413, “Synthesis and insecticidal activity of some novel fraxinellone-based esters” (2012)
# Columns and labels:
# Format in all cases: functional
# Mythimna separata [1] = experiment: Insecticidal activity against Mythimna separata (Oriental armyworm) in wheat leaves assessed as mortality rate at 1 mg/mL at 25 degC measured after 35 days by leaf-dipping method relative to control; conditions: 840 h
# How it was run: (§1)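 Leaf-dipping assay on pre-third-instar M. separata larvae. Compounds dissolved in acetone at 1 mg/mL; fresh wheat leaves dipped 3 s, then air-dried. Acetone-treated leaves served as control. 30 larvae per compound in groups of 10 per dish, with treated leaves replenished when consumed. After 48 h, larvae were switched to untreated fresh leaves. Corrected mortality = (T − C) × 100/(1 − C); three replicates.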
# Mythimna separata [2] = experiment: Insecticidal activity against Mythimna separata (Oriental armyworm) in wheat leaves assessed as mortality rate at 1 mg/mL at 25 degC measured after 25 days by leaf-dipping method relative to control; conditions: 600 h; how it was run: as §1
# Mythimna separata [3] = experiment: Insecticidal activity against Mythimna separata (Oriental armyworm) in wheat leaves assessed as mortality rate at 1 mg/mL at 25 degC measured after 10 days by leaf-dipping method relative to control; conditions: 240 h; how it was run: as §1
Compound,mortality at 1000 µg/mL (Mythimna separata [1]),mortality at 1000 µg/mL (Mythimna separata [2]),mortality at 1000 µg/mL (Mythimna separata [3])
CC1=C2C(=O)O[C@@H](c3ccoc3)[C@]2(C)CC[C@H]1OC(=O)c1cccc([N+](=O)[O-])c1,48.1%,40.7%,10.3%
CC1=C2C(=O)O[C@@H](c3ccoc3)[C@]2(C)CC[C@H]1OC(=O)Cc1ccccc1,44.4%,37%,31%
CC1=C2C(=O)O[C@@H](c3ccoc3)[C@]2(C)CC[C@H]1OC(=O)c1cccc(Br)c1,44.4%,40.7%,20.7%
C[C@@]12CCCC(COC(=O)c3ccc(C#N)cc3)=C1C(=O)O[C@H]2c1ccoc1,44.4%,25.9%,6.9%
CC(=O)O[C@@H]1C[C@H](O)[C@@]23CO[C@@H](O)[C@]1(C)[C@@H]2C[C@@H](O)[C@]1(C)[C@@H]3C(=O)[C@H](OC(C)=O)[C@@]2(C)[C@H](c3ccoc3)C[C@H]3O[C@]321 [TOOSENDANIN],48.1%,33.3%,27.6%
CC1=C2C(=O)O[C@@H](c3ccoc3)[C@]2(C)CC[C@H]1OC(=O)c1ccc(C#N)cc1,55.6%,48.1%,20.7%
CC1=C2C(=O)O[C@@H](c3ccoc3)[C@]2(C)CC[C@H]1O [4ALPHA-HYDROXYFRAXINELLONE],48.1%,37%,20.7%
CC1=C2C(=O)O[C@@H](c3ccoc3)[C@]2(C)CC[C@H]1OC(=O)c1ccc(Cl)cc1,40.7%,33.3%,20.7%
CC1=C2C(=O)O[C@@H](c3ccoc3)[C@]2(C)CC[C@H]1OC(=O)c1cccc(F)c1,44.4%,29.6%,24.1%
CC1=C2C(=O)O[C@@H](c3ccoc3)[C@]2(C)CC[C@H]1OC(=O)c1ccc(F)cc1,63%,51.9%,24.1%
CC1=C2C(=O)O[C@@H](c3ccoc3)[C@]2(C)CC[C@H]1OC(=O)c1cccnc1,55.6%,40.7%,20.7%
C[C@@]12CCCC(COC(=O)c3cccc([N+](=O)[O-])c3)=C1C(=O)O[C@H]2c1ccoc1,44.4%,29.6%,24.1%
Cc1ccc(C(=O)OCC2=C3C(=O)O[C@@H](c4ccoc4)[C@]3(C)CCC2)cc1,29.6%,29.6%,17.2%
C[C@@]12CCCC(COC(=O)Cc3ccccc3)=C1C(=O)O[C@H]2c1ccoc1,44.4%,33.3%,27.6%
COc1cccc2ccc(C(=O)O[C@@H]3CC[C@]4(C)C(=C3C)C(=O)O[C@H]4c3ccoc3)nc12,63%,48.1%,20.7%
C[C@@]12CCCC(COC(=O)c3cccc(Br)c3)=C1C(=O)O[C@H]2c1ccoc1,33.3%,25.9%,13.8%
CC1=C2C(=O)O[C@@H](c3ccoc3)[C@]2(C)CC[C@H]1OC(=O)c1ccc(Br)cc1,37%,25.9%,24.1%
CC1=C2C(=O)O[C@@H](c3ccoc3)[C@]2(C)CCC1 [FRAXINELLONE],44.4%,33.3%,20.7%
CC1=C2C(=O)O[C@@H](c3ccoc3)[C@]2(C)CC[C@H]1OC(=O)Cc1cccc2ccccc12,51.9%,29.6%,10.3%

Compound,mortality at 1000 µg/mL (Mythimna separata [1]),mortality at 1000 µg/mL (Mythimna separata [2]),mortality at 1000 µg/mL (Mythimna separata [3])
CCCCCCCC(=O)OCC1=C2C(=O)O[C@@H](c3ccoc3)[C@]2(C)CCC1,33.3%,25.9%,6.9%
CCCCCCCC(=O)O[C@@H]1CC[C@]2(C)C(=C1C)C(=O)O[C@H]2c1ccoc1,48.1%,33.3%,10.3%
CC1=C2C(=O)O[C@@H](c3ccoc3)[C@]2(C)CC[C@H]1OC(=O)COc1cccc2cccnc12,51.9%,37%,13.8%
C[C@@]12CCCC(COC(=O)c3ccc(F)cc3)=C1C(=O)O[C@H]2c1ccoc1,51.9%,40.7%,10.3%
CC1=C2C(=O)O[C@@H](c3ccoc3)[C@]2(C)CC[C@H]1OC(=O)c1ccccc1,44.4%,44.4%,41.4%
C[C@@]12CCCC(COC(=O)c3ccncc3)=C1C(=O)O[C@H]2c1ccoc1,59.3%,48.1%,24.1%
C[C@@]12CCCC(COC(=O)c3ccccc3)=C1C(=O)O[C@H]2c1ccoc1,29.6%,29.6%,17.2%
C[C@@]12CCCC(COC(=O)c3cccc(F)c3)=C1C(=O)O[C@H]2c1ccoc1,55.6%,51.9%,24.1%
C[C@@]12CCCC(COC(=O)c3cccnc3)=C1C(=O)O[C@H]2c1ccoc1,51.9%,44.4%,27.6%
CC1=C2C(=O)O[C@@H](c3ccoc3)[C@]2(C)CC[C@H]1OC(=O)c1ccc(C)cc1,40.7%,40.7%,24.1%
C[C@@]12CCCC(COC(=O)Cc3cccc4ccccc34)=C1C(=O)O[C@H]2c1ccoc1,48.1%,33.3%,20.7%
CC1=C2C(=O)O[C@@H](c3ccoc3)[C@]2(C)CC[C@H]1OC(=O)c1ccc([N+](=O)[O-])cc1,51.9%,40.7%,27.6%
C[C@@]12CCCC(COC(=O)c3ccc(Cl)cc3)=C1C(=O)O[C@H]2c1ccoc1,40.7%,25.9%,6.9%
C[C@@]12CCCC(COC(=O)c3ccc(Br)cc3)=C1C(=O)O[C@H]2c1ccoc1,33.3%,29.6%,24.1%
CC1=C2C(=O)O[C@@H](c3ccoc3)[C@]2(C)CC[C@H]1OC(=O)c1ccncc1,66.7%,48.1%,24.1%
CCCCCCCCCCC(=O)O[C@@H]1CC[C@]2(C)C(=C1C)C(=O)O[C@H]2c1ccoc1,48.1%,40.7%,20.7%
C[C@@]12CCCC(CO)=C1C(=O)O[C@H]2c1ccoc1,40.7%,29.6%,10.3%
CC1=C2C(=O)O[C@@H](c3ccoc3)[C@]2(C)CC[C@H]1OC(=O)c1ccco1,51.9%,40.7%,31%
C[C@@]12CCCC(COC(=O)c3ccc([N+](=O)[O-])cc3)=C1C(=O)O[C@H]2c1ccoc1,40.7%,33.3%,13.8%
